The values below come from ChEMBL document CHEMBL4715734, “Discovery of the Potent and Selective M1 PAM-Agonist N-[(3R,4S)-3-Hydroxytetrahydro-2H-pyran-4-yl]-5-methyl-4-[4-(1,3-thiazol-4-yl)benzyl]pyridine-2-carboxamide (PF-06767832): Evaluation of Efficacy and Cholinergic Side Effects” (J Med Chem, 2016).

A short description of series [1]: Toxicity in male Beagle dog assessed as effect on cardiac contractility at 3 mg/kg, po administered as single dose observed upto 9 hrs post last dose by telemetry. Format: organism-based, Canis lupus familiaris. The following applies: in vivo. In a few lines:
(§1)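 Crossover telemetry study in dogs at three oral doses (0.3, 1 and 3 mg/kg), N=4. Endpoints were blood pressure, maximum systolic left ventricular pressure, LV +dP/dt max, activity, heart rate, and RR, QT and QTc intervals, followed up to 9 h post dose.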

Series [2] can be described thus: Toxicity in male Beagle dog assessed as increase in maximum systolic left ventricular pressure at 1 mg/kg, po observed upto 9 hrs post last dose by telemetry. The following applies: in vivo. Format: organism-based, Canis lupus familiaris. The gist of the method:
as §1

Series [3] can be described thus: Toxicity in dog assessed as salivation at 45 mg/kg, po using spray-dried dispersion formulation measured after 45 mins. Format: organism-based, Canis lupus familiaris. Conditions: in vivo, 0.75 h; call rule not given here.
Series [4] in a line: Toxicity in dog assessed as salivation at 5 mg/kg, po using spray-dried dispersion formulation. Format: organism-based, Canis lupus familiaris. The following applies: in vivo.
A short description of series [5]: Toxicity in dog assessed as induction of mucoid feces at 15 mg/kg, po using spray-dried dispersion formulation. Format: organism-based, Canis lupus familiaris. Conditions: in vivo.
Series [6] is described as follows: Toxicity in dog assessed as salivation at 3 mg/kg, po using spray-dried dispersion formulation. Format: organism-based, Canis lupus familiaris. The following applies: in vivo.
A short description of series [7]: fCmax in dog at 0.3 mg/kg, po measured after 4 hrs using spray-dried dispersion formulation. Conditions: in vivo. Format: ADME, organism-based, Canis lupus familiaris. The gist of the method:
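Dogs from the crossover cardiovascular telemetry study (N=4), dosed orally at 0.3, 1 and 3 mg/kg; unbound Cmax extrapolated from 4 h post-dose in-life plasma samples.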

Series [8] can be described thus: Toxicity in rat assessed as increase in food intake at 10 mg/kg, po administered for 14 days. Format: organism-based. Conditions: in vivo, 336 h, time 14 day. The gist of the method:
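Two-week repeat-dose toxicity study in rats. Oral dosing in 0.5% methylcellulose at 3, 10, 30 (males)/15 (females) mg/kg, N=4/sex/dose. Food intake, body weight gain and histopathology were assessed.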

Series [9] in a line: Unbound brain concentration in scopolamine-induced Wistar rat model at 1 mg/kg, po measured after 1 hr. Format: ADME, organism-based. The following applies: in vivo.
Series [10] in a line: Unbound plasma concentration in amphetamine-induced C57BL/6J mouse model of hyperlocomotion at 1 mg/kg, sc measured after 1 hr. Format: ADME, organism-based. The following applies: in vivo. In a few lines:
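Satellite PK animals from the mouse aLMA study, N=2/dose. Dosed subcutaneously with a solution in 5/15/80 DMSO/Solutol/water. Plasma and brain were sampled at T = 1 h.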

Series [11] can be described thus: Positive allosteric modulation of muscarinic M2/M3 receptor in Hartley guinea pig ileum assessed as increase in donepezil-induced stimulation of contraction in presence of mAChR antagonist atropine. Format: tissue-based, Cavia porcellus. In a few lines: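 PAM mode used guinea pig ileum in a tissue bath. Contraction concentration–response curves were run in the presence of an EC20 of donepezil, with or without atropine.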

Series [12] deals with T1, Muscarinic acetylcholine receptor M2 (Homo sapiens, UniProt P08172).
T1 sequence (P08172 whole entry): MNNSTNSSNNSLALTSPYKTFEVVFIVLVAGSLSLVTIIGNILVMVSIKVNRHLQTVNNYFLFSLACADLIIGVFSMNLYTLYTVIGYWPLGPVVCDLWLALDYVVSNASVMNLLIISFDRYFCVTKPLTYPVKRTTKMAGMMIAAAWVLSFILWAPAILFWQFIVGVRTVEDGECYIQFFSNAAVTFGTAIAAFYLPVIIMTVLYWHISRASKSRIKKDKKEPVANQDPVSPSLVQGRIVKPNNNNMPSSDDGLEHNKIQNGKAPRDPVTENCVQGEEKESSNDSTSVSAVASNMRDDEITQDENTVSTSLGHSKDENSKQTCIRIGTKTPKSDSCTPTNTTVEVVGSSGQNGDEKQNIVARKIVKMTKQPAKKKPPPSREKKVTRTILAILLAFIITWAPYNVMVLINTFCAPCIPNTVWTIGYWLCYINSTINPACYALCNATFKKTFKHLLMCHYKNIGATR
As to the kind of experiment: Positive allosteric modulation of human recombinant muscarinic M2 receptor stably expressed in HEK cells assessed as increase in ACh-induced cAMP accumulation up to 10 uM measured after 10 mins by GloSensor cAMP Assay. Format: cell-based. (In general: cAMP levels reflect the balance of adenylyl cyclase and phosphodiesterase activity.)

For series [13], the target named is T2, Muscarinic acetylcholine receptor M1 (Homo sapiens, UniProt P11229).
T2 sequence (P11229 whole entry): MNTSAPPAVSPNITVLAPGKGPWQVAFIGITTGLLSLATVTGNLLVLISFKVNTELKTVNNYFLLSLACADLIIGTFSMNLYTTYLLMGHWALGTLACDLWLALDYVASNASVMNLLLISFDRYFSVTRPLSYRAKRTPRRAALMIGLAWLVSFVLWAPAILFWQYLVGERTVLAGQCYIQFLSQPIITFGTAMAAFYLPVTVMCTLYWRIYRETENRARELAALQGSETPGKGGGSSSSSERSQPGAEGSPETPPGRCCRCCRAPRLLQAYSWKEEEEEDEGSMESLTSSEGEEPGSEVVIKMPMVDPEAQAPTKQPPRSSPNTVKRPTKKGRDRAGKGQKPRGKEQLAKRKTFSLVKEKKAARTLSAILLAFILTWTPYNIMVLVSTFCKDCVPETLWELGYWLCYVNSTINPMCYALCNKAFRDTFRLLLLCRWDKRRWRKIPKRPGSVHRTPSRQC
As to the kind of experiment: Partial agonist activity at human muscarinic M1 receptor stably expressed in CHO cells assessed as increase in intracellular calcium level measured after 10 mins by Fluo-8AM dye based FLIPR TETRA method. Format: functional, cell-based. (In general: Calcium flux is commonly read through the fluorescence of an indicator in the cells.)

Series [14] is described as follows: Fraction unbound in rat brain. Format: ADME, cell-free.
Series [15] is described as follows: Ratio of fAUC in monkey brain to plasma. Format: ADME, cell-free, Macaca mulatta. The following applies: rhesus monkey, brain and plasma; read-out: Ratio AUC.
A short description of series [16]: Ratio of fAUC in dog brain to plasma. Format: ADME, cell-free, Canis lupus familiaris. The following applies: brain and plasma, read-out: Ratio AUC.
Series [17] is described as follows: In vivo positive allosteric modulation of muscarinic M1 receptor in CD1 mouse assessed as increase in ACh-induced IP-1 levels in […] tissue at 1 mg/kg, sc measured after 2 hrs by HTRF assay relative to baseline. Format: functional. In a few lines: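 Given sc as a solution in 5/15/80 DMSO/Solutol/water. Striatal IP1 was read 2 h after dosing and expressed as fold increase over baseline. Compound levels were measured in striatal tissue at 2 h (N=5/dose). Each animal's fold increase was plotted against its unbound brain concentration.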
(TR-FRET usually uses a lanthanide donor and a delayed reading to cut background.)

In the case of `Cc1cnc(C(=O)N[C@H]2CCOC[C@@H]2O)cc1Cc1ccc(-c2cscn2)cc1`, the Activity result is on record as “Toxic” in series [1]; 8 mmHg in series [2]; “Toxic” in series [3]; “Toxic” in [4]; “Toxic” in [5]; “Toxic” in series [6]. Besides, the Activity result in [8] is “Non-Toxic”; in series [11] it was “Not Active”; in [12], “Not Active”. The compound also gave a fCmax in series [7] of 41 nM. In [9], the “Drug uptake(free)” value came to 6.7 nM. Also, the “Cp(f)” value in series [10] is 76.1 nM. Moreover, the EC50 (in general, the midpoint of the concentration-response curve) in series [13] is not below 3.9 µM. Besides, the Fu in series [14] came out at 4%. In addition, the Kp uu in series [15] was determined as 0.51; in series [16], 0.3. In addition, in series [17], the “fold change (FC)” value came out at 2.
